# Experiments:
# BAT skin temperature = format: in vivo, mouse
# [1] = system: mouse adipocytes from eWAT; assay: lipolysis; format: cell-based; details: isolated adipocytes from eWAT, 500 nM G49, 4 h
# eWAT, iWAT, BAT = assay: PKA Thr197 and HSL Ser660 phosphorylation; format: in vivo, mouse; details: DIO mice, G49
# In short: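 Tissue lysates were cleared twice at 98,560 × g for 40 min at 4 °C; protein was measured by BCA. After transfer, loading was checked with Ponceau. Membranes were blocked with 6% skimmed milk in TBS-0.05% Tween-20 for 2 h at RT, then incubated with primary antibodies overnight at 4 °C.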
# [2] = intrahepatic triglyceride content; format: in vivo, mouse; details: DIO mice
# cumulative food intake = format: in vivo, mouse; details: DIO mice, H + G49, 72 h, versus vehicle
# [3] = system: POMC neurons, arcuate nucleus; assay: cFos-positive POMC neurons in ARC; format: in vivo, mouse; details: DIO mice
# In short: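 Brain slices were blocked 2 h at RT in PBS with 1% BSA and 0.1% Triton X-100. They were incubated overnight at 4 °C with anti-POMC and anti-c-Fos, then with secondary antibodies in 1% BSA/PBS for 2 h at RT, protected from light.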
# energy expenditure = format: in vivo, mouse; details: DIO mice, G49, day 3, light and dark phases
# In short: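 Mice entered metabolic cages 2 days before the first s.c. dose, which was given every 2 days. Indirect calorimetry parameters were then recorded for the following 3 days.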
# plasma adiponectin = format: in vivo, mouse; details: DIO mice, 24 h post-injection
# In short: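 Plasma ALT was read with Reflotron strips and plasma TGs by colorimetric assay. Serum FGF21 and plasma adiponectin and insulin were measured by ELISA.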
# brown adipocytes [4] = assay: brown adipocytes treated with serum of G49-treated mice; format: cell-based, mouse; details: serum from mice receiving G49 for 72 h
# In short: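 Brown preadipocytes were immortalised by retroviral SV40 Large T (20% FBS, 8 μg/mL polybrene, 48 h) at 70–80% confluence. Differentiation began with 2 days in induction medium (0.5 μM dexamethasone, 0.5 mM IBMX, indomethacin, 1 μM rosiglitazone).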
# [5] = system: primary mouse hepatocytes; assay: fatty acid oxidation and Cpt1a in primary mouse hepatocytes; format: cell-based; details: 500 nM G49, 16 h
# In short: (§1)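 Primary hepatocytes came from non-fasted male C57BL/6J mice fed HFD for 12 weeks, with or without in vivo treatment, by two-step collagenase perfusion. Cells were spun at 60 × g, purified on isotonic Percoll (1:1) at 230 × g and seeded on collagen. They were cultured 24 h at 37 °C, 5% CO2 before exposure to the test compound.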
# brown adipocytes [6] = assay: fatty acid oxidation in brown adipocytes; format: cell-based, mouse; details: G49, brown adipocytes
# In short: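 Palmitate oxidation to CO2 and to acid-soluble material (acyl-carnitine, Krebs cycle intermediates, acetyl-CoA) was measured in primary hepatocytes or differentiated brown adipocytes, with or without 500 nM test compound.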
# [7] = fatty acid oxidation in liver tissue; format: in vivo, mouse; details: DIO mice, G49, 72 h
# In short: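 Frozen liver (30 mg) was homogenised in cold STE buffer (25 mM Tris-HCl, sucrose, 1 mM EDTA, pH 7.4), sonicated 10 s and spun at 420 × g for 10 min at 4 °C. The supernatant was used for the oxidation reaction. Radioactive acid-soluble metabolites were counted by scintillation and expressed as nmol/g liver/h.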
# [8] = system: primary mouse hepatocytes; assay: insulin-induced AKT Ser473 phosphorylation in hepatocytes; format: cell-based; details: pre-treatment with G49
# In short: as §1
# [9] = liver-to-body weight ratio; format: in vivo, mouse; details: DIO mice, G49, 6 h
# liver histology = format: in vivo, mouse; details: DIO mice
# blood glucose = format: in vivo, mouse
# In short: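 DIO mice were fed 60%-fat HFD from 8 weeks of age, for 12 weeks (males) or 24 weeks (females); one male cohort was housed at 30 °C. The test compound was given s.c. every 2 days in 50 mM sodium phosphate/300 mM mannitol pH 6.9. Glucose and ketone bodies were read in tail-vein blood.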
# BAT, eWAT, iWAT = assay: UCP1 and TH protein; format: in vivo, mouse
# [10] = gene expression in mouse tissues/SVF; format: in vivo
# BAT explants = assay: OCR in BAT explants; format: in vivo, mouse; details: BAT explants of mice treated with G49 for 3 days
# In short: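 BAT explants came from DIO mice given test compound or vehicle for 72 h. OCR was run as a Seahorse Mito Stress assay with 2 µM oligomycin A, 2 µM FCCP, then 10 µM rotenone plus 10 µM antimycin. OCR (pmol/min) came from O2 tension over time.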
# [11] = FGF21Alb-KO mice, G49 plus recombinant murine FGF21
sequence,measurement,setting,value
HSQGTFTSDYSKYLEEEAVRLFIC (40 kDa PEG) WLMNT-amide acetate salt [G49],BAT temperature,"BAT skin temperature; Adipoq−/− mice, G49",G49-mediated increase in BAT temperature was reduced
same,BAT temperature,"BAT skin temperature; DIO mice, G49 + ATGLi, 72 h",suppression of G49 effects on UCP1 expression and BAT temperature
same,BAT temperature,BAT skin temperature; [11],markedly increased UCP1 protein levels and BAT temperature
same,BAT activation,"BAT skin temperature; UCP1−/− mice, G49, 1 week",no features of BAT activation were found
same,glycerol and FFA release,[1],increased glycerol and FFA release
same,PKA/HSL phosphorylation (lipolytic molecular signature),"eWAT, iWAT, BAT; BAT",not in brown adipose tissue (BAT)
same,PKA/HSL phosphorylation (lipolytic molecular signature),"eWAT, iWAT, BAT; iWAT",also found in iWAT
same,hepatic lipid overload,"[2]; G49 + GCGRant, 6 h",hepatic lipid overload and ALT elevation were not observed
same,liver triglycerides,"[2]; G49, time course","elevated at 3–12 h post-injection, peaking at 6 h"
same,inhibition of cumulative food intake,cumulative food intake,28.30 ± 2.61%
same,"activated POMC neurons, 1 week","[3]; G49, 1 week",percentage of activated POMC neurons was reduced
same,"cFos-positive POMC neurons, early","[3]; G49, after first injection",increase in cFos-positive POMC neurons
same,energy expenditure,energy expenditure,a significant increase in EE
same,"plasma adiponectin, early",plasma adiponectin,increase in adiponectin was observed as early as 24 h post-injection
same,Ucp1 mRNA and UCP1 protein,brown adipocytes [4],increased Ucp1 mRNA and UCP1 protein levels
same,Cpt1a mRNA and FAO,[5],increased Cpt1a mRNA levels and FAO
same,Cpt1b expression and FAO,brown adipocytes [6],increased Cpt1b gene expression and FAO
same,hepatic fatty acid oxidation,[7],concomitant increase in hepatic Cpt1a and Ppara mRNAs (Fig. 3J) and fatty acid oxidation (FAO)
same,insulin-induced AKT Ser473 phosphorylation,[8],increased insulin sensitivity manifested by elevations in insulin-induced AKTSer473 phosphorylation
same,liver-to-body weight ratio,[9],"an increase in lipid accumulation analyzed by H&E and oil-red O staining of liver sections, liver-to-body weight ratio, and alanine aminotransferase (ALT) activity"
same,hepatic lipid overload,"liver histology; G49 + ATGLi, 6 h",absent in mice co-treated with ATGLi
same,"lipid accumulation, liver sections","liver histology; G49, 6 h",an increase in lipid accumulation
same,blood glucose and adiposity,"blood glucose; female DIO mice, G49, 1 week",efficacy of G49 in reducing blood glucose and adiposity was also found in female mice
same,blood glucose and adiposity,"blood glucose; male DIO mice at thermoneutrality (30 °C), G49",in male mice housed at thermoneutrality
same,UCP1 protein,"BAT, eWAT, iWAT; Adipoq−/− mice, G49",no increase in UCP1 protein levels was found
same,UCP1 expression in BAT,"BAT, eWAT, iWAT; DIO mice, G49 + ATGLi, 72 h",suppression of G49 effects on UCP1 expression and BAT temperature
same,UCP1 protein in BAT,"BAT, eWAT, iWAT; DIO mice, G49 + GCGRant",did not present an increase in UCP1 protein levels
same,UCP1 and TH protein in BAT,"BAT, eWAT, iWAT; DIO mice, G49, 1 week","increase in thermogenic-related genes (Cpt1b, Dio2, CoxIVi1, Ucp1, Th, Fgf21) and protein levels of UCP1 and TH in BAT"
same,UCP1 protein in BAT,"BAT, eWAT, iWAT; FGF21Alb-KO mice, G49, 1 week",a lower effect of G49 in increasing in UCP1 protein levels in BAT
same,UCP1 protein in BAT,"BAT, eWAT, iWAT; [11]",markedly increased UCP1 protein levels and BAT temperature
same,UCP1 and TH protein,"BAT, eWAT, iWAT; eWAT, G49, 1 week",higher UCP1 and TH protein content
same,UCP1 protein,"BAT, eWAT, iWAT; iWAT, G49, 1 week",a similar improvement was found
same,hepatic Cpt1a and Ppara mRNAs,"[10]; DIO mice, G49",concomitant increase in hepatic Cpt1a and Ppara mRNAs
same,hepatic Srebf1 and Fasn mRNA,"[10]; DIO mice, G49 + ATGLi, 6 h",Srebf1 and Fasn mRNAs were reduced
same,liver Fgf21 mRNA upregulation,"[10]; DIO mice, G49 + ATGLi, 72 h",G49-mediated Fgf21 mRNA upregulation in the liver was also abolished
same,hepatic Fasn and Srebf1 mRNA,"[10]; DIO mice, G49 + GCGRant, 6 h",reduced by the presence of GCGRant
same,thermogenic-related genes in BAT,"[10]; DIO mice, G49, 1 week","increase in thermogenic-related genes (Cpt1b, Dio2, CoxIVi1, Ucp1, Th, Fgf21)"
same,Th mRNA in BAT,"[10]; DIO mice, G49 with blockade of GCGR",maintained G49-mediated increase in Th mRNA levels
same,Fgf21 mRNA in BAT,"[10]; FGF21Alb-KO mice, G49, 72 h",Fgf21 mRNA upregulation was not observed in BAT
same,Fgf21 mRNA in eWAT and iWAT,"[10]; FGF21Alb-KO mice, G49, 72 h",Fgf21 mRNA levels were upregulated in eWAT and iWAT
same,Th and cytokine mRNA in SVF,"[10]; SVF of eWAT, G49, 6 h and 24 h","an increase of Th mRNA at 6 h and a peak of Il14, Il10, and Il13 that declined at 24 h post-G49 treatment"
same,angiogenesis and beiging-related genes,"[10]; eWAT, G49, 1 week","Increases in angiogenesis (Vegf) and beiging-related genes (Cidea, Prdm16, CoxIVi1, Ucp1, Th, Cpt1a)"
same,M2 markers and Th mRNA,"[10]; eWAT, G49, 6 h","upregulated mRNA levels of M2 markers (Arg1, Il10, Tgfb) as well as Th"
same,"Acta2, Tgfb, Mmp9 mRNA","[10]; eWAT, G49, 6 h and day 7","transient increase in Acta2, Tgfb, and Mmp9 mRNA levels that declined at day 7"
same,Srebf1 and Fasn mRNA,"[10]; liver, DIO mice, G49, 6 h",both were elevated at 6 h post-G49 treatment
same,basal and maximal respiration,BAT explants,increased basal and maximal respiration in BAT explants

# Reference: publication PMC11605122 (Nature Communications, 2024)
